Consider 61 compounds from ChEMBL document CHEMBL1240409, “Design, synthesis and evaluation of (E)-alpha-benzylthio chalcones as novel inhibitors of BCR-ABL kinase” (Bioorg Med Chem, 2010).

For one experiment, the system named is DU-145. The experiment is described as follows: Growth inhibition of human DU145 cells after 96 hrs by trypan blue exclusion assay. The format is functional. The following applies: DU-145, 96 h.
A further experiment has as its system K562. The experiment is described as follows: Growth inhibition of human K562 cells expressing p210Bcr/Abl after 96 hrs by trypan blue exclusion assay. The format is functional, cell-based. To be noted: K562, 96 h. The procedure, abridged:
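K562 cells were kept in RPMI with 10% FBS and penicillin–streptomycin at 37 °C under 5% CO2. Cells were seeded at 1 × 10^5 cells/mL with a range of compound concentrations, using DMSO as the negative control. After 96 h, viability was counted by Trypan blue exclusion and expressed as percent of DMSO control to derive GI50.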

Regarding `COc1ccccc1/C=C(/SCc1ccc(F)cc1)C(=O)c1ccc(Cl)cc1`, the values for the GI50 with DU-145 and in the experiment on K562 were 10 µM and 1 µM, respectively.

For the compound `Cc1ccc(S(=O)(=O)/C(=C/c2c[nH]c3ccccc23)C(=O)c2ccc(Br)cc2)cc1`, the GI50 in the experiment on DU-145 and in the experiment on K562 was 10 µM in each case.

Take `COc1cc(OC)c(C=C(SCc2ccccc2Cl)C(=O)c2ccc(Cl)cc2)c(OC)c1`: the GI50 was 25 µM with DU-145 and 10 µM in the experiment with K562.

Turning to `CSc1ccc(/C=C(/SCc2ccc(Br)cc2)C(=O)c2ccc(C(=O)O)cc2)cc1`, the GI50 in the experiment on DU-145 and in the experiment with K562 was 10 µM each time.

Turning to `O=C(/C(=C\c1ccc(O)c([N+](=O)[O-])c1)SCc1ccccc1Cl)c1ccc(Cl)cc1`, the GI50 in the experiment with DU-145 and in the experiment with K562 was 10 µM throughout.

On to `CCOc1ccc(/C=C(/Sc2ccccc2Cl)C(=O)c2ccc(Cl)cc2)cc1OC`, for which the GI50 with DU-145 is 50 µM; in the experiment with K562 it was 1 µM.

In the case of `Cc1ccc(CS(=O)(=O)/C(=C/c2ccc(Cl)cc2)C(=O)c2ccc(Cl)cc2)cc1`, the 50% growth inhibitory concentration (GI50) in the experiment on DU-145 and with K562 was 25 µM throughout.

For the compound `Cc1ccc(CS/C(=C/c2ccc(O)c(O)c2O)C(=O)c2ccc(Cl)cc2)cc1`, the concentration for 50% growth inhibition (GI50) in the experiment on DU-145 and in the experiment on K562 was 50 µM throughout.

For the compound `O=C(/C(=C\c1ccc(O)c([N+](=O)[O-])c1)S(=O)(=O)Cc1ccccc1Cl)c1ccc(Cl)cc1`, the GI50 with DU-145 and with K562 was 10 µM each time.

In the case of `O=C(/C(=C\c1ccccc1OCc1ccccc1)S(=O)(=O)c1ccc(Br)cc1)c1ccc(Cl)cc1`, the GI50 with DU-145 and with K562 was 1 µM each time.

`Cc1ccc(CS/C(=C/c2ccc(C(=O)O)cc2)C(=O)c2ccc(Cl)c([N+](=O)[O-])c2)cc1`: the GI50 in the experiment on DU-145 was determined as 10 µM; in the experiment with K562 it was 1 µM.

Regarding `COc1cc(OC)c(/C=C(\C(=O)c2ccc(Cl)cc2)S(=O)(=O)c2ccc(Br)cc2)c(OC)c1`, the GI50 with DU-145 and with K562 was more than 100 µM each time.

Take `O=C(/C(=C\c1ccc(O)c([N+](=O)[O-])c1)Sc1ccc(Br)cc1)c1ccc(Br)cc1`: the GI50 with DU-145 and in the experiment with K562 was 1 µM throughout.

Consider `COc1cc(OC)c(/C=C(\C(=O)c2ccc(Br)cc2)S(=O)(=O)Cc2ccc(Cl)cc2)c(OC)c1`, for which the GI50 with DU-145 and in the experiment with K562 was 25 µM throughout.

For the compound `O=C(/C(=C\c1ccc(O)c([N+](=O)[O-])c1)S(=O)(=O)Cc1ccc(Br)cc1)c1c(F)c(F)c(F)c(F)c1F`, the GI50 with DU-145 and in the experiment on K562 was 50 µM each time.

Take `O=C(/C(=C\c1ccc(O)cc1)SCc1ccc(Cl)cc1)c1ccc(Br)cc1`: the GI50 in the experiment on DU-145 amounted to 10 µM; in the experiment with K562, 1 µM.

`O=C(/C(=C\c1ccc(O)cc1)SCc1ccc(Cl)c(Cl)c1)c1ccc(Cl)cc1`: the GI50 in the experiment with DU-145 and in the experiment on K562 was 1 µM throughout.

As for `Cc1cc(C)cc(/C=C(\C(=O)c2ccc(Br)cc2)S(=O)(=O)Cc2ccc(F)cc2)c1`, the GI50 in the experiment on DU-145 and in the experiment on K562 was 10 µM each time.

As for `Nc1ccc(/C=C(/SCc2ccc(F)cc2)C(=O)c2ccc(C(=O)O)cc2)cc1[N+](=O)[O-]`, the GI50 with DU-145 and in the experiment with K562 was 10 µM throughout.

In the case of `Cc1ccsc1/C=C(/SCc1ccc(Cl)c(Cl)c1)C(=O)c1ccc(Cl)cc1`, the GI50 in the experiment on DU-145 and in the experiment with K562 was 50 µM each time.

Regarding `COc1cc(OC)c(/C=C(\C(=O)c2ccc(Cl)cc2)S(=O)(=O)Cc2ccc(F)cc2)c(OC)c1`, the GI50 was 25 µM in the experiment on DU-145 and 1 µM in the experiment on K562.

On to `O=C(O)c1ccc(C(=O)/C(=C\c2ccccc2F)SCc2ccc(Br)cc2)cc1`, for which the GI50 with DU-145 and with K562 was 10 µM throughout.

With `O=C(/C(=C\c1ccc(O)c([N+](=O)[O-])c1)SCc1ccc(Cl)cc1)c1ccc(Cl)cc1`, the GI50 in the experiment on DU-145 and with K562 was 10 µM each time.

Regarding `Cc1ccc(S(=O)(=O)/C(=C/c2ccccc2OCc2ccccc2)C(=O)c2ccc(Br)cc2)cc1`, the concentration for 50% growth inhibition (GI50) in the experiment on DU-145 and with K562 was 1 µM in each case.

With `Cc1ccc(S(=O)(=O)/C(=C/c2ccc(C)s2)C(=O)c2ccc(Cl)cc2)cc1`, the GI50 in the experiment on DU-145 was determined as 50 µM; in the experiment on K562, 25 µM.

Turning to `O=C(O)c1ccc(C(=O)/C(=C\c2ccc(N3CCN(Cc4ccccc4)CC3)c([N+](=O)[O-])c2)SCc2ccc(F)cc2)cc1`, the GI50 with DU-145 and in the experiment with K562 was 1 µM each time.

Regarding `Cc1ccc(S(=O)(=O)/C(=C/c2ccc(N(C)C)cc2)C(=O)c2ccc(Cl)cc2)cc1`, the GI50 with DU-145 and in the experiment on K562 was more than 100 µM each time.

With `O=C(/C(=C\c1ccc(OCc2ccccc2)cc1)S(=O)(=O)Cc1ccc(Cl)cc1)c1ccc(Cl)cc1`, the GI50 in the experiment on DU-145 and with K562 was 1 µM throughout.

Regarding `O=C(/C(=C\c1ccc(Br)cc1)S(=O)(=O)c1ccc(Br)cc1)c1ccccc1O`, the GI50 in the experiment with DU-145 was more than 100 µM; with K562, 10 µM.

`COc1ccc(/C=C(/SCc2ccc(F)cc2)C(=O)c2ccc(Br)cc2)cc1O`: the GI50 in the experiment with DU-145 and with K562 was 1 µM each time.

For the compound `O=C(/C(=C\c1ccc(Br)cc1)Sc1ccccc1Br)c1ccc(Br)cc1`, the results for the GI50 with DU-145 and in the experiment with K562 were 1 µM and 8 µM, respectively.

With `O=C(/C(=C\c1ccccc1OCc1ccccc1)S(=O)(=O)c1ccc(F)cc1)c1ccc(Cl)cc1`, the GI50 in the experiment with DU-145 and in the experiment on K562 was 1 µM throughout.

With `Cc1ccc(CS/C(=C/c2cc(Cl)cc(Cl)c2)C(=O)c2ccc(Cl)cc2)cc1`, the GI50 in the experiment on DU-145 and with K562 was 10 µM throughout.

Turning to `O=C(/C(=C\c1ccc(Br)cc1)SCc1ccc(Cl)cc1)c1ccc(Cl)cc1`, the GI50 with DU-145 and with K562 was 1 µM each time.

As for `COc1cc(OC)c(/C=C(/SCc2ccc(Cl)cc2)C(=O)c2ccc([N+](=O)[O-])cc2)c(OC)c1`, the figures for the GI50 with DU-145 and with K562 were more than 100 µM and 50 µM, respectively.

Consider `O=C(/C(=C\c1ccc(O)c([N+](=O)[O-])c1)S(=O)(=O)c1ccc(I)cc1)c1ccc(I)cc1`, for which the GI50 in the experiment on DU-145 and in the experiment with K562 was 25 µM each time.

As to `Cc1ccc(S/C(=C/c2ccc(C)s2)C(=O)c2ccc(Br)cc2)cc1`, the GI50 in the experiment with DU-145 is more than 100 µM; in the experiment on K562, 50 µM.

Regarding `O=C(/C(=C\c1cc(Cl)c(O)c(Cl)c1)SCc1ccc(Br)cc1)c1ccc(Br)cc1`, the GI50 in the experiment on DU-145 and in the experiment on K562 was 10 µM in each case.

For `COc1ccccc1/C=C(\C(=O)c1ccc([N+](=O)[O-])cc1)S(=O)(=O)Cc1ccc(Cl)cc1`, the GI50 with DU-145 and in the experiment on K562 was 10 µM each time.

Take `Cc1ccsc1/C=C(\C(=O)c1ccc(Cl)cc1)S(=O)(=O)Cc1ccc(F)cc1`: the GI50 was determined as 10 µM in the experiment with DU-145 and 1 µM with K562.

Turning to `COc1ccc(C(=O)/C(=C\c2ccc(Cl)cc2)Sc2ccc(F)cc2)cc1`, the GI50 in the experiment with DU-145 and with K562 was more than 100 µM each time.

`Cc1ccsc1/C=C(/SCc1ccc(Cl)cc1)C(=O)c1ccc([N+](=O)[O-])cc1`: the GI50 in the experiment with DU-145 and in the experiment with K562 was more than 100 µM throughout.

Consider `O=C(O)c1ccc(C(=O)/C(=C\c2ccc(O)c([N+](=O)[O-])c2)SCc2ccc(F)cc2)cc1`, for which the GI50 with DU-145 was more than 100 µM; in the experiment on K562 it was 50 µM.

As to `O=C(/C(=C\c1cccc(Cl)c1Cl)SCc1ccc(Cl)cc1)c1ccc(Br)cc1`, the GI50 in the experiment with DU-145 and in the experiment with K562 was 10 µM throughout.

Consider `COc1ccc(S(=O)(=O)/C(=C/c2ccc(Br)cc2)C(=O)c2ccc(Br)cc2)cc1`, for which the GI50 in the experiment on DU-145 and with K562 was 6 µM in each case.

For the compound `COc1ccccc1/C=C(/SCc1ccc(Cl)cc1)C(=O)c1ccc([N+](=O)[O-])cc1`, the figures for the GI50 in the experiment with DU-145 and in the experiment with K562 were 10 µM and 1 µM, respectively.

In the case of `CCOc1ccc(/C=C(\C(=O)c2ccc(Cl)cc2)S(=O)(=O)c2ccc(C)cc2)cc1OC`, the GI50 in the experiment on DU-145 and with K562 was 1 µM in each case.

`COc1cc(C(=O)/C(=C\c2ccc([N+](=O)[O-])c(O)c2)SCc2ccc(Br)cc2)cc(OC)c1OC`: the GI50 in the experiment on DU-145 and with K562 was 1 µM throughout.

Regarding `CN(C)c1ccc(/C=C(/Sc2ccc(Br)cc2)C(=O)c2ccc(Cl)cc2)cc1`, the concentration for 50% growth inhibition (GI50) in the experiment on DU-145 and in the experiment with K562 was more than 100 µM in each case.

`Cc1ccc(CS(=O)(=O)/C(=C/c2sccc2C)C(=O)c2ccc(Cl)cc2)cc1`: the GI50 with DU-145 and in the experiment with K562 was 25 µM throughout.

`O=C(/C(=C\c1ccccc1OCc1ccccc1)SCc1ccc(F)cc1)c1ccc(Cl)cc1`: the GI50 in the experiment with DU-145 and in the experiment on K562 was 1 µM each time.

In the case of `Cc1ccc(S(=O)(=O)/C(=C/c2c[nH]c3ccc(Cl)cc23)C(=O)c2ccc(Br)cc2)cc1`, the GI50 in the experiment with DU-145 and in the experiment on K562 was 10 µM in each case.

For `COc1ccc(/C=C(\C(=O)c2ccc(Br)cc2)S(=O)(=O)Cc2ccc(Cl)cc2)cc1`, the figures for the GI50 in the experiment on DU-145 and in the experiment with K562 were 25 µM and 10 µM, respectively.

`COc1ccc(/C=C(/Sc2ccc(C)cc2)C(=O)c2ccc(Cl)cc2)cc1O`: the GI50 in the experiment on DU-145 and in the experiment with K562 was 1 µM each time.

In the case of `O=C(/C(=C\c1ccc(F)cc1F)Sc1ccc(Br)cc1)c1ccc(Br)cc1`, the GI50 in the experiment with DU-145 and in the experiment on K562 was 1 µM throughout.

Consider `O=C(O)c1ccc(/C=C(/SCc2ccc(Cl)cc2)C(=O)c2ccc(C(=O)O)cc2)cc1`, for which the GI50 in the experiment on DU-145 and in the experiment with K562 was more than 100 µM throughout.

With `COc1ccc(S(=O)(=O)/C(=C/c2ccccc2OCc2ccccc2)C(=O)c2ccc(Cl)cc2)cc1`, the GI50 in the experiment on DU-145 and in the experiment with K562 was 1 µM each time.

Turning to `Cc1cc(F)ccc1/C=C(/SCc1ccc(F)cc1)C(=O)c1ccc(Br)cc1`, the GI50 in the experiment on DU-145 and in the experiment with K562 was 10 µM throughout.

For `Cc1ccc(S(=O)(=O)/C(=C/c2ccc(N(C)C)cc2)C(=O)c2ccc(Br)cc2)cc1`, the figures for the GI50 in the experiment on DU-145 and with K562 were 50 µM and more than 100 µM, respectively.

As for `O=C(/C(=C\c1c(O)cc(O)cc1O)SCc1ccc(Cl)c(Cl)c1)c1ccc(Cl)cc1`, the 50% growth inhibitory concentration (GI50) in the experiment on DU-145 and in the experiment with K562 was 25 µM in each case.

Regarding `Cc1ccc(/C=C(\C(=O)c2ccc(Cl)cc2)S(=O)(=O)Cc2ccc(F)cc2)s1`, the GI50 with DU-145 and in the experiment with K562 was 50 µM in each case.
